# The source made the active and inactive calls. The rule behind the calls is not given here.
# Legend:
# [1] = Octanol-water partition coefficient, log P at pH 7.4 by HPLC; assay type: physicochemical
# Outline: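 Shake-flask method. About 5 mg of compound was shaken in 1 mL n-octanol and filtered, then an equal volume of phosphate buffer pH 7.4 was added. The mixture was inverted up to 200 times over 5 min and left 30 min for the phases to separate. Both phases were analysed by HPLC. Mean of three experiments, SEM reported.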
# [2] = Aqueous solubility after 15 mins by shake flask method; assay type: physicochemical; conditions: water
# [3] = Metabolic stability in 80% rat plasma assessed as half life at pH 7.4; assay type: ADME, cell-free
# Outline: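 Plasma was prepared from citrated blood (0.3% citric acid) of rats or humans by centrifugation at 3000 g and diluted to 80% with 0.02 M phosphate buffer pH 7.4. Drug from a 1 mg/mL acetonitrile stock was incubated at 37 °C with shaking. Timed aliquots were deproteinized with 0.01 M HCl in methanol, centrifuged and analysed by HPLC. First-order plots gave t1/2; triplicate, mean ± SEM.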
# [4] = Chemical stability assessed as half life in hydrochloric acid buffer at pH 1.3; assay type: physicochemical
# Outline: (§1)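 Prodrug hydrolysis was followed at 37 ± 0.5 °C. Line 3 used 0.02 M HCl buffer pH 1.3 (nonenzymatic simulated gastric fluid); line 4 used 0.02 M phosphate buffer pH 7.4. Each buffer contained 20% acetonitrile, and the reaction was started with 10^-4 M acetonitrile stock. Aliquots were analysed by HPLC. Kobs came from the slope of log(% residual prodrug) versus time; triplicate runs, mean ± SEM.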
# Homo sapiens = species on record: Homo sapiens; assay: Metabolic stability in 80% human plasma assessed as half life at pH 7.4
# [5] = test system: Radical scavenging activity; assay: Antioxidant activity assessed as DPPH radical scavenging activity; assay type: functional
# Outline: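 DPPH-HPLC method. Fresh 500 μM DPPH in methanol was mixed 1:1 by volume with antioxidant solutions made at 600, 300, 100 and 50 μM in methanol (DPPH final 250 μM). Residual DPPH was separated by reversed-phase C18 HPLC using a pH 3.0 phosphate/octanesulfonate/EDTA mobile phase with 6% acetonitrile. Vitamin E, caffeic acid and L-DOPA were run as references.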
# [6] = Chemical stability assessed as half life in phosphate buffer at pH 7.4; assay type: physicochemical; outline: as §1
logP [1],solubility thermodynamic at 0.25 h [2],logD [1],half-life [3],half-life [4],half-life (Homo sapiens),half-life [6],SMILES,Activity [5]
-2.38,3.6 mg/mL,,,,,,N[C@@H](Cc1ccc(O)c(O)c1)C(=O)O [LEVODOPA],
,0.26 mg/mL,0.94,1.89 h,64.3 h,0.793 h,4.75 h,CCC1(CC)N[C@@H](Cc2ccc(O)c(O)c2)C(=O)N1CC(=O)OC,Active
,26 mg/mL,0.042,0.065 h,71.2 h,0.392 h,11.6 h,COC(=O)CN1C(=O)[C@H](Cc2ccc(OC(C)=O)c(OC(C)=O)c2)NC1(C)C,inactive
,3.99 mg/mL,0.101,1.17 h,189 h,0.714 h,4.2 h,COC(=O)CN1C(=O)[C@H](Cc2ccc(O)c(O)c2)NC1(C)C,Active

# Reference: ChEMBL document CHEMBL1157590, “Design, synthesis, and preliminary pharmacological evaluation of new imidazolinones as L-DOPA prodrugs” (Bioorg Med Chem, 2010)
